Bioassay records: PubChem BioAssay, several laboratories
A1 inh: inhibitors of the anti-apoptotic protein A1, read as caspase activation; MEF A1-2A-BIM cells, Caspase-Glo 3/7 luminescence, 3 h; percent of clofoctol response, vehicle zero; caspase activation, % (no concentration beside the values); 330,000 compounds, 0.066% hits;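 active = over half of replicate activation scores above 10%, or exactly half above 10 with the replicate mean above 10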
LANA-H2B inh: blocks KSHV LANA binding to histone H2A/H2B; AID 2629; cell-free LANA-H2A/H2B peptide, fluorescence polarization; 320,000 compounds, 0.6% hits; inhibition, % (test concentration not listed); Q9QR71; in the data active = inhibition mostly above about 10%, no sharp cut-off; inactive = mostly below about 6.7%
Target sequence (Q9QR71 whole entry, looked up): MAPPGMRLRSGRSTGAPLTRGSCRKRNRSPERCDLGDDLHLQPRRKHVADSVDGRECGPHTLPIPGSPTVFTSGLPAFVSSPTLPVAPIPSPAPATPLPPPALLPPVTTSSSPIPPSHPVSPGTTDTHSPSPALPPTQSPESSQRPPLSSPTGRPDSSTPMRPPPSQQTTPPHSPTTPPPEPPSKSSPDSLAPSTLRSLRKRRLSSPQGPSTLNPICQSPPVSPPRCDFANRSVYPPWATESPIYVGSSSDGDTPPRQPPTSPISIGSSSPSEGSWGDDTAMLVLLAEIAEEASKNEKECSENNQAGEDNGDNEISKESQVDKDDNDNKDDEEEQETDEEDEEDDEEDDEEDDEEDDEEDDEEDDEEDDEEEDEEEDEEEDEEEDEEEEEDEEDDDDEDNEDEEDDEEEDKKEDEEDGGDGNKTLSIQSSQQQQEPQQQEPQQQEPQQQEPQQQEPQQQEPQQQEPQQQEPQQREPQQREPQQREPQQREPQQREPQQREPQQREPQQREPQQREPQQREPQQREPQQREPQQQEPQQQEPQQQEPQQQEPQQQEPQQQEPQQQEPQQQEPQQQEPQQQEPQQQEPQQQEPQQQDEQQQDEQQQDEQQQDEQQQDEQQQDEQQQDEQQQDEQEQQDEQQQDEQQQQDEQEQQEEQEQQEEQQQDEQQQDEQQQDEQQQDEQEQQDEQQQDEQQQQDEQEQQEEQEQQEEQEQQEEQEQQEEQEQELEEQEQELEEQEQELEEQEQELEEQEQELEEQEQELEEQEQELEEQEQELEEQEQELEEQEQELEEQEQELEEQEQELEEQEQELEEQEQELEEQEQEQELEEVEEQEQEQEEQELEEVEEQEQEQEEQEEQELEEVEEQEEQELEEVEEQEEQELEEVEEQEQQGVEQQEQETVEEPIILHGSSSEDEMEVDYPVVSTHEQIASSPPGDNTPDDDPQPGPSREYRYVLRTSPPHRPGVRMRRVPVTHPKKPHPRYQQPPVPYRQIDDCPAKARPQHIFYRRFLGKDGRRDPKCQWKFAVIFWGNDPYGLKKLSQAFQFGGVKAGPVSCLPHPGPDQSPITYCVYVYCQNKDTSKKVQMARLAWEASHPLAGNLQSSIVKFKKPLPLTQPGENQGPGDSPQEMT
HNF4A DNA FP: change in binding of human HNF4 alpha to DNA; 360,000 compounds, 0.3% hits; activity change, % at 10 µM; HNF4a-FITC DNA binding, fluorescence polarization, 1 h; in the data active = activity change above about 30%, passing the limit was not always enough
ZTA counter: blocks Epstein-Barr virus ZTA, an EBNA-1 counter-screen; P03206; ZTA-DNA binding, fluorescence polarization; inhibition, % at 11 µM; 320,000 compounds, 0.15% hits; in the data active = inhibition above about 33%
EBNA-1 inh: blocks EBNA-1 binding to DNA | EBNA-1 DNA binding, fluorescence polarization | inhibition, % at 14.8 µM | 300,000 compounds, 0.34% hits; in the data active = inhibition above about 28%
CSN deneddyl inh: blocks human CSN-mediated cullin deneddylation | Purified CSN, SCF-Nedd8-OG deneddylation, fluorescence polarization | inhibition, % at 12.5 µM | 360,000 compounds, 0.38% hits;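 active = pattern-corrected inhibition above about 35%, with an unprinted fluorescence ratio check between 0.5 and 1.5, limit read from the data, passing the limit was not always enough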;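 note: 0% = enzyme with substrate and 100% = substrate without enzyme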
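Assay system: purified human Csn5 enzyme expressed in HEK293T cells; measure: % inhibition; also added: SCFSkp2-Nedd8OG substrate at 10 nM final; technique: fluorescence polarization; times: reaction 90 min, room temperature; medium: Tris buffer pH 7.5, NaCl, DTT, Tween-20, trehalose, ovalbumin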
An asterisk follows results filed as active; . = no result shown; + = active, no number; ! = not active in a repeat. Only some compounds are listed: those with a hit (about 1.5% of all), similar ones and a draw of the others.

SMILES | A1 inh | LANA-H2B inh | HNF4A DNA FP | ZTA counter | EBNA-1 inh | CSN deneddyl inh
O=C(Nc1ccccc1-c1nc2ccccc2[nH]1)c1ccc(N2C(=O)CCC2=O)cc1 | 0 | 9 | 85* | -16 | -14 | 54*
CCn1ccnc1CN(C)Cc1cn(-c2cc(C)ccc2C)nc1-c1ccccc1 | 1 | 20* | -5 | -13 | -6 | -3
O=C(Cc1ccccc1F)NNC(=O)c1ccncc1 | 0 | -1 | 0 | -1 | 2 | -1
CCOC(=O)CN1C(=O)C(C)(C)Oc2ccc(C(=O)NC(C)(C)CC)cc21 | 0 | -6 | 4 | 7 | 6 | -1
O=C(CC(C(=O)O)c1cccc(Br)c1)c1ccc(Cl)cc1 (stereo not drawn) | 0 | 0 | -1 | 2 | 0 | 2
COC1=CC(C)C2CC3OC(=O)CC4C(C)=C(OC)C(=O)C(C2(C)C1=O)C34C (stereo not drawn) | . | . | 4 | . | . | 0
COc1ccc2sc(N(CCCN(C)C)C(=O)c3ccc(S(=O)(=O)N4CCc5ccccc5C4)cc3)nc2c1 | 28* | 2 | 5 | 11 | -1 | 3
O=C1CC(c2ccco2)CC2=C1C=Nc1ccccc1N2 (stereo not drawn) | 1 | 9 | 0 | -8 | -1 | -1
CS(=O)(=O)Nc1ccc(C2=NN(S(C)(=O)=O)C(c3ccc4c(c3)OCO4)C2)cc1 (stereo not drawn) | 0 | 2 | 79* | -10 | 5 | 11
CN(C)CCCn1c(N)c(S(=O)(=O)c2ccccc2)c2nc3ccccc3nc21 | 0 | -5 | -21 | 3 | 12 | -3
Fc1cccc(CCN2CCNC[C@@H]2Cc2ccccc2)c1 | 1 | -2 | 2 | -8 | -6 | 38*
CC[C@@]1(O)C(=O)OCc2c1cc1n(c2=O)Cc2cc3c(CN(C)C)c(O)ccc3nc2-1 | 1 | 68* | -136 | 8 | -5 | -75
Cc1ccc(N(CC2=NCCN2)c2cccc(O)c2)cc1 | 0 | 23*! | -5 | 1 | -4 | -3
CCc1ccc2cc(C)cnc2n1 | . | . | -2 | . | . | -5
C=CCn1c(SCCC)nc(O)cc1=O | 0 | 16* | -7 | -5 | -5 | -2
Cc1nn(-c2ccccc2)c(Cl)c1CN(C(=O)CCl)c1ccc(Cl)cc1 | 6.2* | 2 | -1 | 2 | 5 | 9
CC1=CC(=C2N=C(c3ccccc3)OC2=O)C=C(C)O1 | 0 | 8 | 0 | 14 | 5 | 62*
Cc1c(NC(=O)C2CCCN2S(=O)(=O)c2ccccc2)c(=O)n(-c2ccccc2)n1C (stereo not drawn) | 0 | -1 | 2 | 6 | -4 | 57*
CC(C)(C)OC(=O)NCCc1nnc(S(=O)(=O)Cc2ccc(Cl)cc2Cl)o1 | 5.9* | 1 | -4 | -13 | 3 | -2
Cc1ccc(S(=O)(=O)N[C@@H](Cc2ccccc2)C(=O)N2CCC(C(=O)N[C@@H](CC(C)C)C(=O)O)CC2)cc1 | 0 | -2 | -2 | 7 | 9 | 5
COc1ccc(-c2csc(-n3ncc(-c4ccccn4)c3N)n2)cc1 | 1 | -1 | 28* | 4 | 20 | 1
C/C(=N/NC(=O)c1cc(-c2cccc([N+](=O)[O-])c2)n[nH]1)c1cccc(O)c1 | -1 | 15* | 1 | 26 | 23 | 5
CCCS(=O)(=O)NC(=O)C1(C)CCN(C(=O)c2ccccc2OC(C)=O)C1 (stereo not drawn) | . | . | 2 | . | . | 0
Cc1nc2cc(C(=O)N3c4ccccc4CC3C)ccc2s1 (stereo not drawn) | 0 | 2 | 4 | 16 | 4 | 3
CCOc1cccc(C(=O)Nc2cccc(C(C)=O)c2)c1 | 0 | 1 | -4 | -12 | -1 | -1
SMILES | A1 inh | LANA-H2B inh | HNF4A DNA FP | ZTA counter | EBNA-1 inh | CSN deneddyl inh
O=C(O)c1ccccc1NC(=O)C(Cc1ccccc1)N1C(=O)c2ccccc2C1=O (stereo not drawn) | -1 | 7 | -1 | 5 | 5 | -5
c1cncc(CNc2c3c(nc4nnnn24)CCCC3)c1 | 1 | 18* | 0 | 9 | 4 | 4
COc1ccc(C(NC(=O)/C=C/c2ccco2)c2ccc(OC)cc2)cc1 | 0 | 2 | 0 | 3 | 4 | 5
Cc1cccc(S(=O)Cc2ccc(C(=O)N3CCOCC3)o2)c1 (stereo not drawn) | 1 | -4 | 1 | 8 | 7 | -3
c1ccc2c(CN3CCOCC3)csc2c1 | 0 | 4 | -2 | -2 | -3 | 0
Cc1cccc(C)c1NC(=O)CN(C)C(C)C(=O)NCC(=O)Nc1ccc(F)c(F)c1F (stereo not drawn) | 1 | 187* | 0 | -1 | . | -3
COc1ccc(NC(=O)c2ccncc2)cc1S(=O)(=O)N1CCCCC1 | . | . | -3 | . | . | -6
O=[N+]([O-])/C=C/c1cn(Cc2ccc(Cl)cc2)c2ccccc12 | 9.1* | 5 | 3 | 5 | -7 | 1
CC(C)CN(C(=O)CN1CCN(c2ccccc2F)CC1)c1c(N)n(CC(C)C)c(=O)[nH]c1=O | 0 | 0 | -1 | -5 | -3 | -10
CCCSc1ccc(-c2nn(-c3ccccc3)cc2/C=C(/C#N)C(=O)N2CCOCC2)cc1 | 1 | 0 | -3 | 4 | -2 | -1
Cc1cc(C(=O)Nc2cccc(O)c2)c(C)o1 | 0 | -3 | 60* | -10 | -8 | -2
CC(=O)Nc1nonc1NC(C)=O | 0 | 0 | -1 | 4 | -15 | -6
COc1cccc(-c2c(C(=O)N/N=C(\C)c3ccco3)nnn2-c2nonc2N)c1 | 1 | 7 | -5 | -13 | -4 | 1
O=C(OCCN1C(=O)c2cccc3c(N4CCOCC4)ccc(c23)C1=O)c1ccc(Cl)cc1Cl | 1 | 30* | -37 | -8 | -3 | -58
C#CCOCCOCCOCCNc1nc(N2CCOCC2)nc(N2CCN(C(=O)CCCCCCCCCCNC(=O)Cn3cc(CCCCCN)nn3)CC2)n1 | 0 | -5 | 4 | 0 | -5 | 0
COc1ccccc1NC(=O)Cn1c(C)cc(=O)c2cccc(OC)c21 | -1 | 25* | 2 | 8 | -14 | -1
O=C(Cn1c(=O)n(Cc2ccco2)c(=O)c2c3c(sc21)CCCCC3)c1ccccc1 | 1 | 3 | -13 | 1 | 25 | 38*
Oc1ccccc1Nc1ccccn1 | -2 | -2 | 4 | -12 | 4 | 2
CC(=O)c1cnc(-c2ccccn2)s1 | 0 | 18* | -8 | -2 | -3 | -4
O=C(O)c1ccc(COc2ccc3ccccc3c2/C=C2/NC(=O)N(c3ccccc3)C2=O)cc1 | 1 | 4 | 1 | 27 | 10 | 0
CCN(CC)C(=O)c1ccc(S(=O)(=O)c2ccccc2)cc1 | 0 | + | -2 | -11 | -6 | 2
CC1(c2ccccc2)CC(C)(C)N(C(N)=O)c2ccccc21 (stereo not drawn) | 0 | 22* | 0 | 3 | -2 | -2
